The results in this text go back to ChEMBL document CHEMBL2396559, “Synthesis and preliminary biological evaluation of a compound library of triazolylcyclitols” (2013).

The source made the active and inactive calls. The rule behind the calls is not given here.

A short description of assay [1]: Immunosuppressive activity against C57Bl/6 mouse splenic lymphocytes assessed as concanavalin A-induced cell proliferation at > 0.002 nM incubated for 1 hr prior to concanavalin A challenge measured after 48 hrs by resazurin reduction assay relative to control. Type of assay: functional, Splenic lymphocyte. Also on record: scale not given: the % may be the effect or the level left. An outline of the steps:
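Splenocytes from male C57Bl/6 mice were plated at 1×10^6 cells/mL, 37 °C, 5% CO2. Compounds at 0.002–200 nM were added for 1 h, then cells were incubated with or without concanavalin A (0.5 µg/mL) for 48 h. Resazurin 0.01% was added for 24 h, then OD read at 570 and 600 nm and proliferation taken as the difference. Compared with ConA plus vehicle. Three animals in triplicate.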

The subject of another assay is Splenic lymphocyte. Briefly: Immunosuppressive activity against C57Bl/6 mouse splenic lymphocytes assessed as cell viability at 200 nM after 72 hrs by MTT assay. Type of assay: functional. An outline of the steps: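 Spleens from male 18-week-old C57Bl/6 mice were teased through a strainer, washed in RPMI and resuspended in RPMI with 10% FBS. Cells were counted by trypan blue and cultured in triplicate at 37 °C for 72 h with vehicle (medium, 0.1% DMSO), 10% DMSO or compound at 200 nM. MTT was added for 2 h, formazan dissolved in DMSO and read at 570 nm. Viability taken as % of vehicle after blank subtraction. Three animals.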

The next assay relates to Nannizzia gypsea. Briefly: Antifungal activity against Microsporum gypseum ATCC 24102 assessed as growth inhibition at 10 mg/mL by bioautographic agar overlay method. Type of assay: functional, organism-based. An outline of the steps: (§1)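 Samples at 10 mg/mL spotted on silica gel TLC plates, overlaid with a thin Sabouraud agar film inoculated 50:1 with fresh-culture suspension at 10^6 cells or spores/mL. Incubation time and conditions were set per fungus. Growth-free zones around spots scored qualitatively. Same plate carried DMSO 1% negative control plus amphotericin B and ketoconazol controls.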

The test system of a further assay is Trichophyton rubrum. Put plainly: Antifungal activity against Trichophyton rubrum ATCC 28188 assessed as growth inhibition at 10 mg/mL by bioautographic agar overlay method. Format: functional, organism-based. An outline of the steps:
as §1

Assay [2] deals with Trichophyton mentagrophytes. Briefly: Antifungal activity against Trichophyton mentagrophytes ATCC 9533 assessed as growth inhibition at 10 mg/mL by bioautographic agar overlay method. Format: functional, organism-based. An outline of the steps:
as §1

In the next assay the test system is Cryptococcus neoformans. Put plainly: Antifungal activity against Cryptococcus neoformans ATCC 14116 assessed as growth inhibition at 10 mg/mL by bioautographic agar overlay method. Format: functional, organism-based. An outline of the steps:
as §1

A further assay relates to Nakaseomyces glabratus. Put plainly: Antifungal activity against Candida glabrata ATCC 15126 assessed as growth inhibition at 10 mg/mL by bioautographic agar overlay method. Format: functional, organism-based. An outline of the steps: as §1
For another assay, the system named is Candida parapsilosis. Briefly: Antifungal activity against Candida parapsilosis ATCC 22919 assessed as growth inhibition at 10 mg/mL by bioautographic agar overlay method. Type of assay: functional, organism-based. An outline of the steps: as §1
For the next assay, the system named is Candida albicans. Put plainly: Antifungal activity against Candida albicans ATCC 90022 assessed as growth inhibition at 10 mg/mL by bioautographic agar overlay method. Type of assay: functional, organism-based. An outline of the steps: as §1

As for `O[C@H]1[C@H](O)[C@@H](n2cc(-c3ccc(-c4cn([C@H]5C=C(Br)[C@@H](O)[C@@H](O)[C@@H]5O)nn4)cc3)nn2)C=C(Br)[C@H]1O`, in assay [1], the Activity entry was “<=30%”. Further, in the assay with Splenic lymphocyte, the result was inactive. Further, the “growth inhibition (GI)” value in the assay on Nannizzia gypsea and with Trichophyton rubrum was “Active” in each case. Moreover, the “growth inhibition (GI)” value (in assay [2]; in the assay on Cryptococcus neoformans; in the assay on Nakaseomyces glabratus; in the assay with Candida parapsilosis; with Candida albicans) was “inactive” in each case.
For `C#Cc1cccc(-c2cn([C@H]3C=C(Br)[C@@H](O)[C@@H](O)[C@@H]3O)nn2)c1`, the Activity entry in [1] was “<=30%”. Further, the outcome with Splenic lymphocyte was inactive. For the same molecule, the “growth inhibition (GI)” value (in the assay with Nannizzia gypsea; in the assay on Trichophyton rubrum; in assay [2]; in the assay on Cryptococcus neoformans; in the assay with Nakaseomyces glabratus; with Candida parapsilosis) was “inactive” each time. In addition, in the assay on Candida albicans, the “growth inhibition (GI)” value was “inactive”.
Regarding `C#Cc1cccc(-c2cn([C@@H]3C=C(Br)[C@@H](O)[C@@H](O)[C@@H]3O)nn2)c1`, the Activity entry in assay [1] is given as “<=30%”. The result in the assay on Splenic lymphocyte was inactive. For the same molecule, the “growth inhibition (GI)” value (in the assay on Nannizzia gypsea; with Trichophyton rubrum; in [2]; in the assay with Cryptococcus neoformans; with Nakaseomyces glabratus; with Candida albicans) was “inactive” in each case. The “growth inhibition (GI)” value in the assay on Candida parapsilosis was “Active”.
For the molecule `C#Cc1ccc(-c2cn([C@H]3C=C(Br)[C@@H](O)[C@@H](O)[C@@H]3O)nn2)cc1`, the Activity entry in [1] is recorded as “<=30%”. In addition, the result with Splenic lymphocyte was inactive. Besides, the “growth inhibition (GI)” value (in the assay with Nannizzia gypsea; in the assay with Trichophyton rubrum; in [2]; in the assay with Cryptococcus neoformans; in the assay on Nakaseomyces glabratus; in the assay on Candida parapsilosis) was “inactive” each time. Also, the “growth inhibition (GI)” value in the assay with Candida albicans was “inactive”.
With `O[C@H]1[C@H](O)[C@H](n2cc(-c3ccc(-c4cn([C@@H]5C=C(Br)[C@@H](O)[C@@H](O)[C@@H]5O)nn4)cc3)nn2)C=C(Br)[C@H]1O`, the Activity entry in assay [1] is “<=30%”. Moreover, the outcome in the assay on Splenic lymphocyte was inactive. Further, the “growth inhibition (GI)” value (in the assay on Nannizzia gypsea; in the assay with Trichophyton rubrum; in [2]; in the assay on Cryptococcus neoformans; in the assay on Nakaseomyces glabratus; in the assay on Candida albicans) was “inactive” each time. The “growth inhibition (GI)” value in the assay with Candida parapsilosis is “Active”.
Consider `O[C@H]1[C@H](O)[C@H](n2cc(-c3cccc(-c4cn([C@H]5C=C(Br)[C@@H](O)[C@@H](O)[C@@H]5O)nn4)c3)nn2)C=C(Br)[C@H]1O` (mixture of isomers), for which the Activity result in [1] was “<=30%”. Also, in the assay with Splenic lymphocyte, the outcome was inactive. The “growth inhibition (GI)” value in the assay with Nannizzia gypsea, in the assay with Trichophyton rubrum, in the assay on Cryptococcus neoformans, in the assay with Candida parapsilosis and with Candida albicans was “inactive” each time. Besides, the “growth inhibition (GI)” value (in assay [2]; in the assay with Nakaseomyces glabratus) was “Active” throughout.
Take `O[C@H]1[C@H](O)[C@H](n2cc(-c3cccc(-c4cn([C@@H]5C=C(Br)[C@@H](O)[C@@H](O)[C@@H]5O)nn4)c3)nn2)C=C(Br)[C@H]1O`: the Activity result in assay [1] is given as “<=30%”. The outcome with Splenic lymphocyte was inactive. For the same molecule, the “growth inhibition (GI)” value (in the assay with Nannizzia gypsea; in the assay on Trichophyton rubrum; in assay [2]; in the assay with Cryptococcus neoformans; in the assay with Nakaseomyces glabratus; in the assay on Candida parapsilosis) was “inactive” throughout. In the assay with Candida albicans, the “growth inhibition (GI)” value is “inactive”.
In the case of `C#Cc1ccc(-c2cn([C@@H]3C=C(Br)[C@@H](O)[C@@H](O)[C@@H]3O)nn2)cc1`, in assay [1], the Activity entry is recorded as “<=30%”. Also, the result with Splenic lymphocyte was inactive. For the same molecule, the “growth inhibition (GI)” value (with Nannizzia gypsea; in the assay with Trichophyton rubrum; in assay [2]; with Cryptococcus neoformans; in the assay on Nakaseomyces glabratus; with Candida albicans) was “inactive” in each case. The “growth inhibition (GI)” value in the assay with Candida parapsilosis was “Active”.
Consider `O[C@H]1[C@H](O)[C@H](n2cc(-c3ccc(-c4cn([C@H]5C=C(Br)[C@@H](O)[C@@H](O)[C@@H]5O)nn4)cc3)nn2)C=C(Br)[C@H]1O` (mixture of isomers), for which, in [1], the Activity entry is “<=30%”. For the same molecule, the result in the assay on Splenic lymphocyte was inactive. For the same molecule, the “growth inhibition (GI)” value (in the assay with Nannizzia gypsea; in the assay with Trichophyton rubrum; in assay [2]; in the assay with Cryptococcus neoformans; in the assay with Nakaseomyces glabratus; in the assay on Candida parapsilosis) was “inactive” throughout. For the same molecule, in the assay on Candida albicans, the “growth inhibition (GI)” value was “inactive”.
In the case of `O[C@H]1[C@H](O)[C@@H](n2cc(-c3cccc(-c4cn([C@H]5C=C(Br)[C@@H](O)[C@@H](O)[C@@H]5O)nn4)c3)nn2)C=C(Br)[C@H]1O`, in [1], the Activity result is “<=30%”. In the assay on Splenic lymphocyte, the result was inactive. Also, the “growth inhibition (GI)” value (in the assay with Nannizzia gypsea; in the assay on Trichophyton rubrum; in assay [2]; in the assay on Cryptococcus neoformans; with Nakaseomyces glabratus; in the assay with Candida parapsilosis) was “inactive” each time. Further, the “growth inhibition (GI)” value with Candida albicans is “inactive”.
